ChEMBL document CHEMBL5584363, “Euphane and Tirucallane Triterpenes with Trypanocidal Activity from Euphorbia desmondii” (J Nat Prod, 2024)
pIC50: −log10 of the molar value. The source made the active and inactive calls. The rule behind the calls is not given here.

Columns and labels:
[1] = system: Trypanosoma cruzi; test: Antitrypanosomal activity against Trypanosoma cruzi epimastigotes Y (ATCC 50832) expressing GFP at 10 uM incubated for 72 hrs by XTT assay; format: functional, organism-based
Outline: (§1)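 Y-strain epimastigotes kept in LIT medium with 10% heat-inactivated FBS at 28 °C; log-phase cells used. 1.5 × 10^5 parasites per well. Exposure at 10 μM (screen) or six concentrations from 10–0.3 μM for 72 h at 28 °C, with benznidazole control. XTT/PMS added for 2.5 h at 28 °C, then MeOH fixation and A490. Viability given as % of vehicle, or IC50. Triplicate, at least two independent experiments.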

[2] = Effect on Trypanosoma cruzi epimastigotes Y (ATCC 50832) expressing GFP proliferation assessed as increase in cell proliferation at 0.3 uM incubated for 72 hrs by XTT assay relative to control; format: functional; outline: as §1
[3] = Selectivity index, ratio of IC50 for mouse RAW264.7 cells to IC50 for antitrypanosomal activity against Trypanosoma cruzi epimastigotes Y (ATCC 50832) expressing GFP; format: toxicity; settings: read-out: Ratio IC50
[4] = system: Trypanosoma cruzi; test: Antitrypanosomal activity against Trypanosoma cruzi epimastigotes Y (ATCC 50832) expressing GFP incubated for 72 hrs by XTT assay; format: functional, organism-based; outline: as §1
[5] = Cytotoxicity against mouse RAW264.7 cells assessed as reduction in cell viability; format: toxicity, cell-based
[6] = Selectivity index, ratio of IC50 for mouse RAW264.7 cells to IC50 for antitrypanosomal activity against Trypanosoma cruzi […] Y (ATCC 50832) expressing GFP infected in mouse RAW264.7 cells assessed as inhibition of parasite replication; format: toxicity, cell-based; settings: read-out: Ratio IC50
[7] = system: Trypanosoma cruzi; test: Antitrypanosomal activity against Trypanosoma cruzi […] Y (ATCC 50832) expressing GFP infected in mouse RAW264.7 cells assessed as inhibition of parasite replication measured after 6 days by FACS analysis; format: functional, organism-based; settings: time 6.0 day
Outline: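 RAW264.7 cells seeded at 40,000 or 10,000 cells/mL and left to adhere 24 h. Infected with swim-out trypomastigotes at multiplicity 10. Next day free parasites washed off and compound added in RPMI with 2% FBS. After 6 days, released GFP parasites fixed in 4% paraformaldehyde 1 h and counted by FACS. Run in triplicate with DMSO and benznidazole controls.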

[8] = system: Trypanosoma cruzi; test: Antitrypanosomal activity against Trypanosoma cruzi trypomastigotes Y (ATCC 50832) expressing GFP infected in CCL39 cells assessed as reduction in parasite replication measured after 1 hr by microscopy; format: functional, organism-based
Outline: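 CCL39 fibroblasts seeded at 20,000 cells/mL and left to adhere 24 h. Infected with trypomastigotes at multiplicity 10. Next day free parasites washed off and compound added in RPMI with 2% hiFBS. On day 4 after infection, cells fixed in 4% paraformaldehyde for 1 h and imaged by brightfield and GFP fluorescence microscopy.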

pIC50 [4] | Compound | Activity [1] | Activity [2] [%] | selectivity ratio [3] | pIC50 [5] | selectivity ratio [6] | inhibition [7] | Activity [8]
 | C[C@@H](C/C=C/C(C)(C)OO)[C@@H]1CC[C@]2(C)C3=C(C(OO)C[C@@]12C)[C@@]1(C)CC[C@H](O)C(C)(C)[C@@H]1CC3=O (some centres not stated) | Active | 15 |  |  |  |  | 
5.43 | CC(=O)CCC[C@H](C)[C@@H]1CC[C@]2(C)C3=C(C(=O)C[C@@]12C)[C@@]1(C)CC[C@H](O)C(C)(C)[C@@H]1CC3=O | Active | 15 | 6.6 | 4.61 |  |  | 
 | C[C@H](C/C=C/C(C)(C)OO)[C@@H]1CC[C@]2(C)C3=C(CC[C@@]12C)[C@@]1(C)CC[C@H](O)C(C)(C)[C@@H]1CC3=O |  |  |  |  | > 10 | Dose-Dependent Effect | Active
 | CC(C)=CCC[C@@H](C)[C@@H]1CC[C@]2(C)C3=C(C(=O)C[C@@]12C)[C@@]1(C)CC[C@H](O)C(C)(C)[C@@H]1C[C@H]3O | Active | 15 |  |  |  |  | 
